In brackets after ≈: the same amount, converted by molar mass. Activity calls are given as the source filed them. The rule behind the calls is not given here.
Columns and labels:
Staphylococcus aureus [1] = test: Antibacterial activity against vancomycin-resistant Staphylococcus aureus isolate 10 after 20 hrs by broth microdilution assay; type: functional; conditions: isolate 10, 20 h
Staphylococcus aureus [2] = test: Antibacterial activity against vancomycin-resistant Staphylococcus aureus isolate 4 after 20 hrs by broth microdilution assay; type: functional; conditions: isolate 4, 20 h
Staphylococcus aureus [3] = test: Bactericidal activity against Staphylococcus aureus RN4220 NRS107 incubated for 20 hrs followed by replating on tryptic soy agar plates and further incubated for 18 hrs by broth microdilution assay; type: functional
Staphylococcus aureus [4] = test: Bactericidal activity against vancomycin-resistant Staphylococcus aureus isolate 4 incubated for 20 hrs followed by replating on tryptic soy agar plates and further incubated for 18 hrs by broth microdilution assay; type: functional
Staphylococcus aureus [5] = test: Bactericidal activity against methicillin-resistant Staphylococcus aureus USA300 NRS384 incubated for 20 hrs followed by replating on tryptic soy agar plates and further incubated for 18 hrs by broth microdilution assay; type: functional
Staphylococcus aureus [6] = test: Bactericidal activity against methicillin-resistant Staphylococcus aureus NRS123 (USA400) incubated for 20 hrs followed by replating on tryptic soy agar plates and further incubated for 18 hrs by broth microdilution assay; type: functional
Staphylococcus aureus [7] = test: Bactericidal activity against vancomycin-resistant Staphylococcus aureus isolate 10 incubated for 20 hrs followed by replating on tryptic soy agar plates and further incubated for 18 hrs by broth microdilution assay; type: functional
Method in brief: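 From MIC wells without visible growth, an aliquot was spotted onto Tryptic soy agar and incubated at 37 °C for at least 18 h; MBC = lowest concentration inhibiting 99.9% of bacterial growth.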

Staphylococcus aureus [8] = test: Antibacterial activity against Staphylococcus aureus RN4220 NRS107 after 20 hrs by broth microdilution assay; type: functional; conditions: RN4220 NRS107, 20 h
Staphylococcus aureus [9] = test: Antibacterial activity against methicillin-resistant Staphylococcus aureus USA300 NRS384 after 20 hrs by broth microdilution assay; type: functional; conditions: USA300 NRS384, 20 h
Staphylococcus aureus [10] = test: Antibacterial activity against methicillin-resistant Staphylococcus aureus NRS123 (USA400) after 20 hrs by broth microdilution assay; type: functional
Bacillus subtilis [11] = test: Inhibition of cell wall biosynthesis in Bacillus subtilis assessed as induction of large bulges formation at 37.5 ug/ml incubated for 2 hrs by FM-4-64 staining based assay; type: functional, organism-based
Method in brief: (§1)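 B. subtilis was grown in LB at 37 °C to OD600 ~0.2, then treated for 2 h with or without the osmotic stabiliser MSM. Cells were stained with FM 4-64 (1 µg/mL, membranes), DAPI (1 µg/mL, DNA) and SYTOX Green (1 µg/mL, lysis). Morphology was scored by deconvolution fluorescence microscopy against untreated cells.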

Bacillus subtilis [12] = test: Inhibition of cell wall biosynthesis in Bacillus subtilis assessed as induction of formation of misshapen cells at 37.5 ug/ml incubated for 2 hrs by FM-4-64 staining based assay; type: functional, organism-based; method in brief: as §1
Staphylococcus aureus [13] = test: Bactericidal activity against methicillin-resistant Staphylococcus aureus USA200 NRS383 incubated for 20 hrs followed by replating on tryptic soy agar plates and further incubated for 18 hrs by broth microdilution assay; type: functional
Staphylococcus aureus [14] = test: Antibacterial activity against methicillin-resistant Staphylococcus aureus USA200 NRS383 after 20 hrs by broth microdilution assay; type: functional; conditions: USA200 NRS383, 20 h
Staphylococcus aureus [15] = test: Bactericidal activity against methicillin-resistant Staphylococcus aureus USA100 NRS382 incubated for 20 hrs followed by replating on tryptic soy agar plates and further incubated for 18 hrs by broth microdilution assay; type: functional
Staphylococcus aureus [16] = test: Antibacterial activity against methicillin-resistant Staphylococcus aureus USA100 NRS382 after 20 hrs by broth microdilution assay; type: functional; conditions: USA100 NRS382, 20 h
[17] = Half life in human liver microsomes in absence of NADPH by LC-MS/MS analysis; type: ADME, microsome
Method in brief: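 Human liver microsomes were incubated in duplicate at 37 °C in 100 mM potassium phosphate with 3 mM MgCl2, pH 7.4, without NADPH to detect NADPH-free degradation. Aliquots were taken at 0, 10, 20, 40 and 60 min and quenched in ice-cold methanol containing an internal standard, then held at least 10 min at -20 °C before water was added. Half-life was taken from compound depletion.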

[18] = Intrinsic clearance in human liver microsomes in presence of NADPH by LC-MS/MS analysis; type: ADME, microsome; conditions: read-out: CLH
Method in brief: (§2)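 Human liver microsomal protein was incubated in duplicate at 37 °C in 100 mM potassium phosphate, 2 mM NADPH, 3 mM MgCl2, pH 7.4. Samples were taken at 0, 10, 20, 40 and 60 min and stopped with ice-cold methanol containing an internal standard. Half-life was derived from depletion. CLint = ln(2)/(T1/2 × microsomal protein concentration).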

[19] = Half life in human liver microsomes in presence of NADPH by LC-MS/MS analysis; type: ADME, microsome; conditions: liver microsomes; method in brief: as §2
Bacillus subtilis [20] = test: Inhibition of cell wall biosynthesis in Bacillus subtilis assessed as induction of formation of misshapen cells at 1.875 ug/ml incubated for 2 hrs by FM-4-64 staining based assay; type: functional, organism-based
Method in brief: (§3)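 B. subtilis grown in LB at 37 °C to OD600 ~0.2, then treated with or without the osmotic stabiliser MSM for 2 h; stained with FM 4-64 (1 µg/mL, membranes), DAPI (1 µg/mL, DNA) and SYTOX Green (1 µg/mL, lysis); imaged by deconvolution fluorescence microscopy.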

Bacillus subtilis [21] = test: Inhibition of cell wall biosynthesis in Bacillus subtilis assessed as induction of large bulges formation at 1.875 ug/ml incubated for 2 hrs by FM-4-64 staining based assay; type: functional, organism-based; method in brief: as §3
Staphylococcus aureus [22] = test: Antibacterial activity against methicillin-resistant Staphylococcus aureus USA300 NRS384 infected in Caenorhabditis elegans AU37 assessed as reduction in bacterial burden at 20 ug/ml after 18 hrs by microscopic analysis; type: functional
Staphylococcus aureus [23] = test: Inhibition of cell wall synthesis in Staphylococcus aureus RN4220 NRS107 assessed as UDP-N-acetylmuramyl pentapeptide formation at 10 times MIC incubated for 30 mins by HPLC-MS analysis; type: functional, organism-based
Staphylococcus aureus [24] = test: Bactericidal activity against methicillin-resistant Staphylococcus aureus NRS123 (USA400) assessed as time required for complete bacterial elimination after 24 hrs by time-kill assay; type: functional
Staphylococcus aureus [25] = test: Antibacterial activity against methicillin-resistant Staphylococcus aureus NRS123 (USA400) infected in mouse J774 cells assessed as reduction in bacterial colony forming units at 16 ug/ml after 24 hrs relative to control; type: functional
Method in brief: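 J774 macrophages in DMEM + 10% FBS, 37 °C, 5% CO2, infected with USA400 at MOI ~100:1; after 1 h, gentamicin (50 µg/mL) wash; agent at 16 µg/mL in triplicate; at time point, gentamicin wash, lysis in 0.1% Triton X-100, serial dilution, TSA plating 18-22 h at 37 °C; % CFU/mL reduction versus untreated; t-test.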

SMILES	MIC (Staphylococcus aureus [1])	MBC (Staphylococcus aureus [3])	MBC (Staphylococcus aureus [5])	MBC (Staphylococcus aureus [6])	MBC (Staphylococcus aureus [7])	MIC (Staphylococcus aureus [9])	MIC (Staphylococcus aureus [10])	MBC (Staphylococcus aureus [13])	MBC (Staphylococcus aureus [15])	also measured
CCCCc1ccc(-c2nc(C)c(-c3cnc(-c4cccnc4)s3)s2)cc1	> 64 µg/mL	32 µg/mL (≈ 81.7 µM)	16 µg/mL (≈ 40.9 µM)	16 µg/mL (≈ 40.9 µM)	> 64 µg/mL	16 µg/mL (≈ 40.9 µM)	16 µg/mL (≈ 40.9 µM)			MIC (Staphylococcus aureus [2]): > 64 µg/mL; MBC (Staphylococcus aureus [4]): > 64 µg/mL; MIC (Staphylococcus aureus [8]): 16 µg/mL (≈ 40.9 µM)
N[C@@H]1CONC1=O										inhibition (Bacillus subtilis [11]): Active; inhibition (Bacillus subtilis [12]): Active
Cc1nc(-c2ccc3ccccc3c2)sc1-c1cnc(-c2cccnc2)s1	16 µg/mL (≈ 41.5 µM)		64 µg/mL (≈ 166 µM)	> 64 µg/mL	16 µg/mL (≈ 41.5 µM)	16 µg/mL (≈ 41.5 µM)	16 µg/mL (≈ 41.5 µM)	> 64 µg/mL	> 64 µg/mL	MIC (Staphylococcus aureus [14]): 8 µg/mL (≈ 20.8 µM); MIC (Staphylococcus aureus [16]): 8 µg/mL (≈ 20.8 µM)
CCCCc1ccc(-c2nc(C)c(-c3cnc(NC(=N)N)s3)s2)cc1	8 µg/mL (≈ 21.5 µM)	32 µg/mL (≈ 86.1 µM)	16 µg/mL (≈ 43.1 µM)	16 µg/mL (≈ 43.1 µM)	8 µg/mL (≈ 21.5 µM)	16 µg/mL (≈ 43.1 µM)	16 µg/mL (≈ 43.1 µM)			MIC (Staphylococcus aureus [2]): 8 µg/mL (≈ 21.5 µM); MBC (Staphylococcus aureus [4]): 8 µg/mL (≈ 21.5 µM); MIC (Staphylococcus aureus [8]): 16 µg/mL (≈ 43.1 µM)
Cc1nc(-c2ccc(-c3ccccc3)cc2)sc1-c1cnc(N)s1	> 64 µg/mL		> 64 µg/mL	> 64 µg/mL	> 64 µg/mL	> 64 µg/mL	> 64 µg/mL			
Cc1nc(-c2ccc(-c3ccccc3)cc2)sc1-c1cnc(NC(=N)N)s1	8 µg/mL (≈ 20.4 µM)	32 µg/mL (≈ 81.7 µM)	16 µg/mL (≈ 40.9 µM)	16 µg/mL (≈ 40.9 µM)	8 µg/mL (≈ 20.4 µM)	8 µg/mL (≈ 20.4 µM)	16 µg/mL (≈ 40.9 µM)			MIC (Staphylococcus aureus [2]): 8 µg/mL (≈ 20.4 µM); MBC (Staphylococcus aureus [4]): 8 µg/mL (≈ 20.4 µM); MIC (Staphylococcus aureus [8]): 16 µg/mL (≈ 40.9 µM)
CCCCc1ccc(-c2nc(C)c(/C(C)=N/NC(=N)N)s2)cc1										t1/2 [17]: > 240 min; microsomal CLint [18]: 80.3 µL/min/mg; half-life [19]: 28.8 min
Cc1nc(-c2ccc(-c3ccccc3)cc2)sc1-c1cnc(-c2cccnc2)s1	16 µg/mL (≈ 38.9 µM)		64 µg/mL (≈ 156 µM)	> 64 µg/mL	16 µg/mL (≈ 38.9 µM)	16 µg/mL (≈ 38.9 µM)	16 µg/mL (≈ 38.9 µM)	> 64 µg/mL	> 64 µg/mL	MIC (Staphylococcus aureus [14]): 8 µg/mL (≈ 19.4 µM); MIC (Staphylococcus aureus [16]): 8 µg/mL (≈ 19.4 µM)
Cc1onc(-c2ccccc2)c1C(=O)N[C@@H]1C(=O)N2[C@@H]1SC(C)(C)[C@@H]2C(=O)O										inhibition (Bacillus subtilis [20]): Active; inhibition (Bacillus subtilis [21]): Active
Cc1nc(-c2ccc(-c3ccccc3)cc2)sc1-c1cnc(NN)s1	16 µg/mL (≈ 43.9 µM)		64 µg/mL (≈ 176 µM)	> 64 µg/mL	16 µg/mL (≈ 43.9 µM)	16 µg/mL (≈ 43.9 µM)	16 µg/mL (≈ 43.9 µM)	> 64 µg/mL	> 64 µg/mL	MIC (Staphylococcus aureus [14]): 8 µg/mL (≈ 21.9 µM); MIC (Staphylococcus aureus [16]): 8 µg/mL (≈ 21.9 µM)
CCCCc1ccc(-c2nc(C)c(-c3cnc(N)s3)s2)cc1	> 64 µg/mL		> 64 µg/mL	> 64 µg/mL	> 64 µg/mL	> 64 µg/mL	> 64 µg/mL			
CN[C@H](CC(C)C)C(=O)N[C@H]1C(=O)N[C@@H](CC(N)=O)C(=O)N[C@H]2C(=O)N[C@H]3C(=O)N[C@H](C(=O)N[C@H](C(=O)O)c4cc(O)cc(O)c4-c4cc3ccc4O)[C@H](O)c3ccc(c(Cl)c3)Oc3cc2cc(c3O[C@@H]2O[C@H](CO)[C@@H](O)[C@H](O)[C@H]2O[C@H]2C[C@](C)(N)[C@H](O)[C@H](C)O2)Oc2ccc(cc2Cl)[C@H]1O [VANCOMYCIN]	≥ 512 µg/mL				> 512 µg/mL					Activity (Staphylococcus aureus [22]): inactive; MIC (Staphylococcus aureus [2]): > 512 µg/mL; inhibition (Staphylococcus aureus [23]): Active; Time (Staphylococcus aureus [24]): 24 h; Activity (Staphylococcus aureus [25]): inactive
Cc1nc(-c2ccc3ccccc3c2)sc1-c1cnc(NN)s1	16 µg/mL (≈ 47.3 µM)		64 µg/mL (≈ 189 µM)	> 64 µg/mL	16 µg/mL (≈ 47.3 µM)	16 µg/mL (≈ 47.3 µM)	16 µg/mL (≈ 47.3 µM)	> 64 µg/mL	> 64 µg/mL	MIC (Staphylococcus aureus [14]): 8 µg/mL (≈ 23.6 µM); MIC (Staphylococcus aureus [16]): 8 µg/mL (≈ 23.6 µM)
CC(=O)NC[C@H]1CN(c2ccc(N3CCOCC3)c(F)c2)C(=O)O1 [LINEZOLID]		32 µg/mL (≈ 94.9 µM)	16 µg/mL (≈ 47.4 µM)	32 µg/mL (≈ 94.9 µM)	16 µg/mL (≈ 47.4 µM)			32 µg/mL (≈ 94.9 µM)	16 µg/mL (≈ 47.4 µM)	MBC (Staphylococcus aureus [4]): 8 µg/mL (≈ 23.7 µM)
CCCCc1ccc(-c2nc(C)c(-c3cnc(NN)s3)s2)cc1	> 64 µg/mL	32 µg/mL (≈ 92.9 µM)	16 µg/mL (≈ 46.4 µM)	16 µg/mL (≈ 46.4 µM)	> 64 µg/mL	16 µg/mL (≈ 46.4 µM)	16 µg/mL (≈ 46.4 µM)			MIC (Staphylococcus aureus [8]): 16 µg/mL (≈ 46.4 µM)
Cc1nc(-c2ccc3ccccc3c2)sc1-c1cnc(N)s1	> 64 µg/mL		> 64 µg/mL	> 64 µg/mL	> 64 µg/mL	> 64 µg/mL	> 64 µg/mL			

Source: ChEMBL document CHEMBL4130411, “Arylthiazole antibiotics targeting intracellular methicillin-resistant Staphylococcus aureus (MRSA) that interfere with bacterial cell wall synthesis” (Eur J Med Chem, 2017)
